These results are taken from ChEMBL document CHEMBL3351511, “Protective effects of lupeol against D-galactosamine and lipopolysaccharide-induced fulminant hepatic failure in mice” (J Nat Prod, 2014).

The test system of series [1] is Mus musculus. The series can be described thus: Effect on serum IL-6 level in GalN/LPS-induced ICR mouse FHF liver injury model at 100 mg/kg, po administered 1 hr prior to GalN/LPS challenge measured after 6 hrs by ELISA (reference value: 654.1 +/- 19.7 pg/ml). The class given is functional. For orientation: In an ELISA, binding on a coated surface is turned into a signal by an enzyme label.

The test system of series [2] is Mus musculus. The series can be described thus: Protective effect in GalN/LPS-induced ICR mouse FHF liver injury model assessed as reduction in NF-kappaB protein level at 100 mg/kg, po administered 1 hr prior to GalN/LPS challenge measured after 6 hrs by Western blotting analysis relative to vehicle-treated control. The class given is functional, organism-based. Further details: dose 100 mg/kg. In short, it runs like this: (§1)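 Oral pretreatment in olive oil 1 h before ip GalN (800 mg/kg)/LPS (40 μg/kg); liver harvested at 6 h and stored at −75 °C. SDS-PAGE and PVDF transfer used total extract (16−20 μg) for TLR4, MyD88, TRIF, IRAK-1, TRAF6 and IRAK-M, cytosolic (16 μg) for IκB, and nuclear (12 μg) for NF-κB p65. Blots were blocked in 5% milk, given primary antibody overnight at 4 °C, developed by ECL and quantified by densitometry as fold change; n = 6−8.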
A general note: A western blot detects proteins with antibodies after separation by electrophoresis.

For series [3], the system named is Mus musculus. Kind of series: Protective effect in GalN/LPS-induced ICR mouse FHF liver injury model assessed as reduction in TNF-alpha mRNA expression at 100 mg/kg, po administered 1 hr prior to GalN/LPS challenge measured after 6 hrs by RT-PCR analysis relative to vehicle-treated control. Further details: dose 100 mg/kg. The class given is functional, organism-based. In short, it runs like this:
(§2)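 Oral pretreatment in olive oil 1 h before ip GalN (800 mg/kg)/LPS (40 μg/kg), with liver collected at 6 h. mRNA quantified by SYBR green real-time RT-PCR. Cycling: TNF-α 45 cycles (94/65/72 °C) and IL-6 32 cycles (94/58/72 °C). Levels normalized to β-actin by the Ct method. Mean ± SEM, n = 6−8.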

In series [4] the test system is Mus musculus. Kind of series: Effect on liver histology in GalN/LPS-induced ICR mouse FHF liver injury model assessed as reversal of necrosis and inflammatory cell infiltration at 100 mg/kg, po administered 1 hr prior to GalN/LPS challenge measured after 6 hrs by hematoxylin/eosin-labeled microscopic analysis. The class given is functional, organism-based. Further details: dose 100 mg/kg. The procedure, abridged: (§3)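 Liver taken 6 h after challenge, fixed in 10% neutral-buffered formalin, paraffin-embedded, cut at 5 μm, H&E-stained. One pathologist scored random nonconsecutive fields blinded at 200×; n = 6−8.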

Series [5] has as its system Mus musculus. The series can be described thus: Protective effect in GalN/LPS-induced ICR mouse FHF liver injury model assessed as increase in IRAK-M protein level at 100 mg/kg, po administered 1 hr prior to GalN/LPS challenge measured after 6 hrs by Western blotting analysis relative to vehicle-treated control. The series is classed as functional, organism-based. The arrangement: dose 100 mg/kg. In short, it runs like this: as §1

For series [6], the system named is Mus musculus. The series can be described thus: Protective effect in po dosed GalN/LPS-induced ICR mouse FHF liver injury model assessed as survival administered 1 hr prior to GalN/LPS challenge measured up to 24 hrs. The class given is functional, organism-based.
For series [7], the system named is Mus musculus. The series can be described thus: Effect on serum ALT level in GalN/LPS-induced ICR mouse FHF liver injury model at 100 mg/kg, po administered 1 hr prior to GalN/LPS challenge measured after 6 hrs (reference value: 2704 +/- 244.2 U/L). The series is classed as functional.
The subject of series [8] is Mus musculus. The series can be described thus: Effect on serum ALT level in ICR mouse at 100 mg/kg, po after 1 hr (reference value: 57.4 +/- 8.8 U/L). The series is classed as ADME, organism-based. Further details: dose 100 mg/kg, route oral. As to conditions: in vivo.
The test system of series [9] is Mus musculus. The series can be described thus: Effect on serum TNF-alpha level in GalN/LPS-induced ICR mouse FHF liver injury model at 100 mg/kg, po administered 1 hr prior to GalN/LPS challenge measured after 6 hrs by ELISA (reference value: 250.8 +/- 5.4 pg/ml). The class given is functional.
The subject of series [10] is Mus musculus. The series can be described thus: Toxicity in ICR mouse assessed as survival at 100 mg/kg, po. The series is classed as organism-based. Further details: dose 100 mg/kg, route oral. As to conditions: in vivo. In short, it runs like this:
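One hour later they received intraperitoneal PBS vehicle in place of GalN/LPS. Survival was monitored up to 24 h, with 10 mice per survival group, alongside vehicle-only controls.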

Series [11] relates to Mus musculus. Kind of series: Protective effect in GalN/LPS-induced ICR mouse FHF liver injury model assessed as reduction in TLR4 protein level at 100 mg/kg, po administered 1 hr prior to GalN/LPS challenge measured after 6 hrs by Western blotting analysis relative to vehicle-treated control. The series is classed as functional, organism-based. Further details: dose 100 mg/kg. The procedure, abridged:
as §1

The subject of series [12] is Mus musculus. The series can be described thus: Protective effect in GalN/LPS-induced ICR mouse FHF liver injury model assessed as reduction in MyD88 protein level at 100 mg/kg, po administered 1 hr prior to GalN/LPS challenge measured after 6 hrs by Western blotting analysis relative to vehicle-treated control. The arrangement: dose 100 mg/kg. The series is classed as functional, organism-based. The procedure, abridged: as §1

For series [13], the system named is Mus musculus. The series can be described thus: Protective effect in GalN/LPS-induced ICR mouse FHF liver injury model assessed as increase in I-kappaB protein level at 100 mg/kg, po administered 1 hr prior to GalN/LPS challenge measured after 6 hrs by Western blotting analysis relative to vehicle-treated control. The arrangement: dose 100 mg/kg. The class given is functional, organism-based. The procedure, abridged:
as §1

Series [14] concerns Mus musculus. The series can be described thus: Protective effect in GalN/LPS-induced ICR mouse FHF liver injury model assessed as reduction in TRIF protein level at 100 mg/kg, po administered 1 hr prior to GalN/LPS challenge measured after 6 hrs by Western blotting analysis relative to vehicle-treated control. The arrangement: dose 100 mg/kg. The class given is functional, organism-based. The procedure, abridged:
as §1

Series [15] has as its system Mus musculus. The series can be described thus: Protective effect in GalN/LPS-induced ICR mouse FHF liver injury model assessed as reduction in IRAK1 protein level at 100 mg/kg, po administered 1 hr prior to GalN/LPS challenge measured after 6 hrs by Western blotting analysis relative to vehicle-treated control. The series is classed as functional, organism-based. Further details: dose 100 mg/kg. In short, it runs like this:
as §1

Series [16] has as its system Mus musculus. The series can be described thus: Effect on liver histology in ICR mouse at 100 mg/kg, po after 1 hr by hematoxylin/eosin-labeled microscopic analysis relative to control. The series is classed as ADME, organism-based. The arrangement: dose 100 mg/kg, route oral. As to conditions: in vivo. The procedure, abridged:
as §3

Series [17] concerns Mus musculus. Kind of series: Effect on serum IL-6 level in ICR mouse at 100 mg/kg, po after 1 hr by ELISA (reference value: 73.3 +/- 13.1 pg/ml). The arrangement: dose 100 mg/kg, route oral. As to conditions: in vivo. The series is classed as ADME, organism-based.
Series [18] relates to Mus musculus. The series can be described thus: Protective effect in GalN/LPS-induced ICR mouse FHF liver injury model assessed as reduction in IL-6 mRNA expression at 100 mg/kg, po administered 1 hr prior to GalN/LPS challenge measured after 6 hrs by RT-PCR analysis relative to vehicle-treated control. The arrangement: dose 100 mg/kg. The class given is functional, organism-based. The procedure, abridged:
as §2

The subject of series [19] is Mus musculus. Kind of series: Protective effect in GalN/LPS-induced ICR mouse FHF liver injury model assessed as reduction in TRAF6 protein level at 100 mg/kg, po administered 1 hr prior to GalN/LPS challenge measured after 6 hrs by Western blotting analysis relative to vehicle-treated control. The series is classed as functional, organism-based. Further details: dose 100 mg/kg. The procedure, abridged: as §1

Series [20] relates to Mus musculus. The series can be described thus: Effect on serum TNF-alpha level in ICR mouse at 100 mg/kg, po after 1 hr by ELISA (reference value: 42.6 +/- 1.7 pg/ml). The series is classed as ADME, organism-based. The arrangement: dose 100 mg/kg, route oral. As to conditions: in vivo.

Activity calls are given as the source filed them. The calls are words filed in the database; no cut-off is given here.

As to `C=C(C)[C@@H]1CC[C@]2(C)CC[C@]3(C)[C@H](CC[C@@H]4[C@@]5(C)CC[C@H](O)C(C)(C)[C@@H]5CC[C@]43C)[C@@H]12` [LUPEOL], the Activity in the series with Mus musculus [1] is 108.8 pg/mL; in the series with Mus musculus [6], “Dose-dependent effect”; in the series with Mus musculus [7], 682 U/L; in the series with Mus musculus [8] it was 58.1 U/L; in the series on Mus musculus [9], 109 pg/mL; in the series on Mus musculus [10] it was “Non-toxic”. The Activity result in the series with Mus musculus [16] was “Non-toxic”; in the series with Mus musculus [17] it was 75.1 pg/mL; in the series on Mus musculus [20], 41 pg/mL. For the same compound, the outcome in the series on Mus musculus [2], in the series with Mus musculus [3], with Mus musculus [4], in the series on Mus musculus [5], in the series on Mus musculus [11] and with Mus musculus [12] was Active. Moreover, the outcome in the series on Mus musculus [13], in the series on Mus musculus [15], with Mus musculus [18] and in the series on Mus musculus [19] was Active. Moreover, the outcome in the series on Mus musculus [14] was inactive.
